Source: ChEMBL document CHEMBL3351962, “Discovery of 1H-indole-2-carboxamides as novel inhibitors of the androgen receptor binding function 3 (BF3)” (J Med Chem, 2014)
Active and inactive are the calls of the source. No cut-off for these calls is given here.

How the values were obtained:
[1] = target: T1, Androgen receptor (Homo sapiens) (UniProt P10275); assay: Displacement of SRC2 peptide from activation function 2 domain of androgen receptor (unknown origin)
T1 sequence (whole entry): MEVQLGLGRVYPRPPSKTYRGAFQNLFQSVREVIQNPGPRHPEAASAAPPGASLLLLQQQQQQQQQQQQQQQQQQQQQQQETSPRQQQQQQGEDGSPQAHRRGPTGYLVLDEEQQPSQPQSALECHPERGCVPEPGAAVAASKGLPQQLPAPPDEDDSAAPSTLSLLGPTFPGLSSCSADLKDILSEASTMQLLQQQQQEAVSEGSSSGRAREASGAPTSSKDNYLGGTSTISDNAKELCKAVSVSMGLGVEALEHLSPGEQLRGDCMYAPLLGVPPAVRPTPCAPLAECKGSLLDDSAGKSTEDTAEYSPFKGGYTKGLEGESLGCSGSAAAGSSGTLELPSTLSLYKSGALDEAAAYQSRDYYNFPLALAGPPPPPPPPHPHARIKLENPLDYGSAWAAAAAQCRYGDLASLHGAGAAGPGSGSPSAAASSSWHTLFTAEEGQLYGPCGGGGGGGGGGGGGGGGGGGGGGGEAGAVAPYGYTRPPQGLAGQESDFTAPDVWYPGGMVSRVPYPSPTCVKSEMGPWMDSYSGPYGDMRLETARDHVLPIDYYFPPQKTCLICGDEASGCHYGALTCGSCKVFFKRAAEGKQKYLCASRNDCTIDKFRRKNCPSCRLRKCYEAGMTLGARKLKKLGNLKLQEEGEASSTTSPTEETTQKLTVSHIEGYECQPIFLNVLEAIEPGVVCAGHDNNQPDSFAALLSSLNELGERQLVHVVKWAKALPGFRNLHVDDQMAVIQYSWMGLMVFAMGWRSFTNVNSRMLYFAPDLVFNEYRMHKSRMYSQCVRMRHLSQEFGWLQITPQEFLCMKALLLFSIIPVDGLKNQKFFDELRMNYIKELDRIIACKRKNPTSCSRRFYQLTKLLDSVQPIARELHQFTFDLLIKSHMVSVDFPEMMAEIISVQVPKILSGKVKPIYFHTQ

[2] = Solubility of the compound at high drug level; type: physicochemical
[3] = target: T2, Androgen receptor (Homo sapiens, UniProt P10275); assay: Inhibition of androgen receptor binding function 3 in human LNCAP cells containing androgen-responsive probasin-derived promoter assessed as reduction in PSA expression after 3 days by […] assay; type: cell-based
T2 sequence (P10275 whole entry): T1 sequence (whole entry)
Procedure, shortened: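 PSA levels measured in LNCaP cells across a dose range (0−6.25 μM in dose-response curve); IC50 from the dose-dependent decrease of PSA.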

[4] = target: T1, Androgen receptor (Homo sapiens); assay: Displacement of androgen from androgen binding site of androgen receptor (unknown origin)
[5] = target: T2, Androgen receptor; assay: Inhibition of androgen receptor binding function 3 in eGFP-expressing human LNCAP cells containing androgen-responsive probasin-derived promoter assessed as reduction in androgen receptor transcriptional activity after 3 days; type: cell-based
Procedure, shortened: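 eGFP reporter of AR transcriptional activity in LNCaP cells; concentration titration (0−12.5 μM in dose-response); mean of two independent experiments in triplicate (n = 6), SEM; IC50 by fitting log inhibitor concentration vs % activation.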

[6] = target: T1, Androgen receptor (Homo sapiens); assay: Inhibition of androgen receptor binding function 3 in eGFP-expressing human LNCAP cells containing androgen-responsive probasin-derived promoter assessed as reduction in androgen receptor transcriptional activity at 3 uM after 3 days; type: cell-based
[7] = Antiproliferative activity against enzalutamide-resistant human MR49F cells after 4 days by MTS assay; type: functional, cell-based; details: 96 h
Procedure, shortened: (§1)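 MTS viability assay in LNCaP (androgen-stimulated), enzalutamide-resistant MR49F (LNCaP-derived) and androgen-independent PC3 cells; compounds added in serial concentrations, viability read after 4 days of incubation; IC50 from dose-response curves.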

[8] = system: PC-3; assay: Antiproliferative activity against androgen receptor-independent human PC3 cells after 4 days by MTS assay; type: functional, cell-based; procedure, shortened: as §1
[9] = system: LNCaP; assay: Antiproliferative activity against human LNCAP cells after 4 days by MTS assay; type: functional, cell-based; details: 96 h; procedure, shortened: as §1
[10] = target: T2, Androgen receptor
[11] = target: T1, Androgen receptor (Homo sapiens); assay: Direct reversible binding affinity to super-streptavidin bound biotinylated androgen receptor ligand binding domain (unknown origin) expressed in Escherichia coli BL21 by bio-layer Interferometry assay
Procedure, shortened: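 Biolayer interferometry of direct, reversible binding to AR LBD; dose-response with compound at 0−50 μM or 0−100 μM.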

[12] = system: MR49F; assay: Antiproliferative activity against enzalutamide-resistant human MR49F cells at 10 uM after 4 days by MTS assay; type: functional, cell-based

CC(C)N(Cc1ccco1)C(=O)c1cc2cc(F)ccc2[nH]1
inhibition [1]: inactive
solubility [2]: Insoluble
IC50 [3]: 500 nM
inhibition [4]: inactive
IC50 [5]: 600 nM
inhibition [6]: > 50%

CN(Cc1cccs1)C(=O)c1cc2ccc(F)cc2[nH]1
inhibition [1]: inactive
IC50 [3]: 5450 nM
inhibition [4]: inactive
IC50 [5]: 3380 nM
inhibition [6]: > 50%

Cc1ccc(CN(C)C(=O)c2cc3cc(F)ccc3[nH]2)o1
inhibition [1]: inactive
IC50 [3]: 6560 nM
inhibition [4]: inactive
IC50 [5]: 9440 nM
inhibition [6]: > 50%

Cc1ccc(CN(C(=O)c2cc3ccc(F)cc3[nH]2)C(C)C)o1
IC50 [7]: 1310 nM
inhibition [1]: inactive
IC50 [3]: 840 nM
inhibition [8]: inactive
inhibition [4]: inactive
IC50 [5]: 700 nM
inhibition [6]: > 50%
IC50 [9]: 550 nM
IC50 [10]: 2180 nM
Activity [11]: Active

Cc1ccc2cc(C(=O)N(Cc3ccco3)C(C)C)[nH]c2c1
inhibition [1]: inactive
IC50 [3]: 850 nM
inhibition [4]: inactive
IC50 [5]: 1020 nM
inhibition [6]: > 50%

CN(Cc1ccc(Br)o1)C(=O)c1cc2ccc(F)cc2[nH]1
inhibition [1]: inactive
IC50 [3]: 8090 nM
inhibition [4]: inactive
IC50 [5]: 15700 nM
inhibition [6]: > 50%

N#CCCN(Cc1ccccc1)C(=O)c1cc2ccccc2[nH]1
inhibition [1]: inactive
IC50 [3]: 4580 nM
inhibition [4]: inactive
IC50 [5]: 7510 nM
inhibition [6]: > 50%

CC(C)N(Cc1ccco1)C(=O)c1cc2ccc(F)cc2[nH]1
inhibition [1]: inactive
solubility [2]: Insoluble
IC50 [3]: 530 nM
inhibition [4]: inactive
IC50 [5]: 430 nM
inhibition [6]: > 50%

O=C(c1cc2ccc(F)cc2[nH]1)N(Cc1ccco1)Cc1ccco1
inhibition [1]: inactive
IC50 [3]: 5480 nM
inhibition [4]: inactive
IC50 [5]: 4040 nM
inhibition [6]: > 50%

Cc1ccc(CN(C(=O)c2cc3cccc(F)c3[nH]2)C(C)C)o1
inhibition [1]: inactive
IC50 [3]: 1200 nM
inhibition [4]: inactive
IC50 [5]: 1000 nM
inhibition [6]: > 50%

COCCN(Cc1ccco1)C(=O)c1cc2cc(F)ccc2[nH]1
inhibition [1]: inactive
IC50 [3]: 6620 nM
inhibition [4]: inactive
IC50 [5]: 6470 nM
inhibition [6]: > 50%

CNC(=O)c1ccc(N2C(=S)N(c3ccc(C#N)c(C(F)(F)F)c3)C(=O)C2(C)C)cc1F
inhibition [12]: inactive

CN(Cc1ccc(Br)s1)C(=O)c1cc2ccc(F)cc2[nH]1
inhibition [1]: inactive
IC50 [3]: 3060 nM
inhibition [4]: inactive
IC50 [5]: 3530 nM
inhibition [6]: > 50%

Cc1ccc2cc(C(=O)N(Cc3ccc(C)o3)C(C)C)[nH]c2c1
inhibition [1]: inactive
IC50 [3]: 1650 nM
inhibition [4]: inactive
IC50 [5]: 2890 nM
inhibition [6]: > 50%

Cc1ccc2[nH]c(C(=O)N(Cc3ccc(C)o3)C(C)C)cc2c1
inhibition [1]: inactive
IC50 [3]: 1770 nM
inhibition [4]: inactive
IC50 [5]: 2670 nM
inhibition [6]: > 50%

Cc1ccc2[nH]c(C(=O)N(Cc3ccco3)C(C)C)cc2c1
inhibition [1]: inactive
IC50 [3]: 1200 nM
inhibition [4]: inactive
IC50 [5]: 1300 nM
inhibition [6]: > 50%

CC(C)N(Cc1ccco1)C(=O)c1cc2cc(C(F)(F)F)ccc2[nH]1
inhibition [1]: inactive
IC50 [3]: 5290 nM
inhibition [4]: inactive
IC50 [5]: 5200 nM
inhibition [6]: > 50%

Cc1ccc(CN(C(=O)c2cc3ccccc3[nH]2)C(C)C)o1
inhibition [1]: inactive
IC50 [3]: 3420 nM
inhibition [4]: inactive
IC50 [5]: 3320 nM
inhibition [6]: > 50%
Activity [11]: Dose-dependent effect

Cc1ccc(CN(C(=O)c2cc3cc(F)ccc3[nH]2)C(C)C)o1
inhibition [1]: inactive
IC50 [3]: 1380 nM
inhibition [4]: inactive
IC50 [5]: 1100 nM
inhibition [6]: > 50%
